For 3 compounds, Activity results are on record in ChEMBL document CHEMBL4251567 (Eur J Med Chem, 2018).

Test [1] concerns the target Histone deacetylase 2 (Homo sapiens) (UniProt Q92769). The test can be described thus: Inhibition of HDAC2 in human HeLa-S3 cell lysates assessed as remaining activity at 1.25 uM preincubated for 15 mins followed by HDAC-Glo substrate addition measured after 30 to 40 mins by […] relative to control. In short, it runs like this: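 Same antibody-capture format as the other class I isoforms. HeLa-S3 lysate added at 100 μg/mL for HDAC1 and HDAC2, 1 h at 4 °C, then washed. Inhibitor in DMSO preincubated 15 min at RT; HDAC-Glo reagent added and luminescence read after 30-40 min. Concentrations are final. Signal corrected against a well without antibody; activity expressed as % of DMSO control.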

The target of test [2] is Histone deacetylase 1 (Homo sapiens) (UniProt Q13547). Put plainly: Inhibition of HDAC1 in human HeLa-S3 cell lysates assessed as remaining activity at 2 x 10^-6 M preincubated for 15 mins followed by HDAC-Glo substrate addition […] relative to control.
Sequence of Histone deacetylase 1 (Homo sapiens) (Q13547 whole entry): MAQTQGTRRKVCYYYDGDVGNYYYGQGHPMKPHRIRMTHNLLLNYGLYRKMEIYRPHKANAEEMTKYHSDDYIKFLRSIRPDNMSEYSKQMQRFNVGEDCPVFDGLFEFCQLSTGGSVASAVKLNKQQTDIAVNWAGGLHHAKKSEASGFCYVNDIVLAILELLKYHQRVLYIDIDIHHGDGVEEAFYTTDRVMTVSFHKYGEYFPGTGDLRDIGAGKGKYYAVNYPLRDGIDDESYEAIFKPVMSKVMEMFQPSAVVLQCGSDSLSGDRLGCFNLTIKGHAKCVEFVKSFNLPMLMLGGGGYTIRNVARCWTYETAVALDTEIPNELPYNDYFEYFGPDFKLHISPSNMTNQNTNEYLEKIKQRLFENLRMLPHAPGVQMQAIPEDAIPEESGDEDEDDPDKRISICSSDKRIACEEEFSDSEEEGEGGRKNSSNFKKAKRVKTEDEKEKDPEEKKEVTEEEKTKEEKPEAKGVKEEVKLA
Test [3] shares this target. Put plainly: Inhibition of HDAC1 in human HeLa-S3 cell lysates assessed as remaining activity at 4 x 10^-6 M preincubated for 15 mins followed by HDAC-Glo substrate addition measured after 30 to 40 mins by […] relative to control. In short, it runs like this: (§1)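 HDAC1 was captured from HeLa-S3 lysate (100 μg/mL) onto wells precoated with anti-HDAC1 antibody (10 μg/mL, carbonate buffer pH 9.4) and milk-blocked, 1 h at 4 °C, then washed. Inhibitor in DMSO was added in HDAC-Glo buffer for 15 min at room temperature. HDAC-Glo reagent was added and luminescence read after 30-40 min. Concentrations are final. No-antibody background subtracted; % of DMSO control.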

The target in test [4] is Histone deacetylase (Homo sapiens) (UniProt Q13547+O15379+Q9UBN7+Q92769+Q9UQL6+Q8WUI4+Q9BY41+Q96DB2+P56524+Q9UKV0+Q969S8). Put plainly: Inhibition of HDAC in human HeLa-S3 cell lysates assessed as residual activity at 4.8 x 10^-5 M preincubated for 15 mins followed by HDAC-Glo substrate addition measured after 35 mins by […] relative to control. It counts as protein assay.

For test [5], the target named is Histone deacetylase 1 (Homo sapiens) (UniProt Q13547). Put plainly: Inhibition of HDAC1 in human HeLa-S3 cell lysates assessed as remaining activity at 1.6 x 10^-5 M preincubated for 15 mins followed by HDAC-Glo substrate addition measured after 30 to 40 mins by […] relative to control. Summed up:
as §1

Test [6] addresses T1, Protein deacetylase HDAC6 (Homo sapiens) (UniProt Q9UBN7).
T1 sequence (whole entry): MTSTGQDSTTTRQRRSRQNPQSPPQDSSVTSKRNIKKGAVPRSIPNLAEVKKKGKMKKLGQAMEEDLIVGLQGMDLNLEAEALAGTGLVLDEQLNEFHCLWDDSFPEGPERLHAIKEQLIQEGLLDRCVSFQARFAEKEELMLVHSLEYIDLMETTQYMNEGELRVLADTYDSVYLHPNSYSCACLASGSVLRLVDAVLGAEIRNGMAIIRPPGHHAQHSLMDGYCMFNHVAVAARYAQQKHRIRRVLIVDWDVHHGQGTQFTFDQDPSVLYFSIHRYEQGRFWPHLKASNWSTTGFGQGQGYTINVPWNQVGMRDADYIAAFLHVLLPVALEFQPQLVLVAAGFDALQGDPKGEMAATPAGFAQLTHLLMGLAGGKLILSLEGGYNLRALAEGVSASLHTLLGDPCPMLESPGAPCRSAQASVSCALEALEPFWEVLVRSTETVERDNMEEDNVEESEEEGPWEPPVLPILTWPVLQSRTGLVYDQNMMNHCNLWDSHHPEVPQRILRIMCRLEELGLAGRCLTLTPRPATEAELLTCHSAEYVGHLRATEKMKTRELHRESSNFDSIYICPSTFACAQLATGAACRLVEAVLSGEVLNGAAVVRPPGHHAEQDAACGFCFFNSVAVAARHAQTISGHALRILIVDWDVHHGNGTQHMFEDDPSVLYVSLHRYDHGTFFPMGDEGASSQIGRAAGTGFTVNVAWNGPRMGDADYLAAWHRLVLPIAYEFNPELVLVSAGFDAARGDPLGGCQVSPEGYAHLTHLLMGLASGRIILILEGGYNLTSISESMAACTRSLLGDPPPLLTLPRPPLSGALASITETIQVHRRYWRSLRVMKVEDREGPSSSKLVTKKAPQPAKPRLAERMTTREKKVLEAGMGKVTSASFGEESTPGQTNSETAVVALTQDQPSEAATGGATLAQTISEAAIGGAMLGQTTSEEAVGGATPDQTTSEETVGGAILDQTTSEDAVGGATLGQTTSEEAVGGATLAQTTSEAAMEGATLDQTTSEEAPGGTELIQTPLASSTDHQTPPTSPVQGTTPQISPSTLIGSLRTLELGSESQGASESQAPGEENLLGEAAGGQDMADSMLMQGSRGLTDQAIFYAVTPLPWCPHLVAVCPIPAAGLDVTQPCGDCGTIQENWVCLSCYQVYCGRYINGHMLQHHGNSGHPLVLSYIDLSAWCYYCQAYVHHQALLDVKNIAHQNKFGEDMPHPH
Put plainly: Inhibition of HDAC6 in human HeLa-S3 cell lysates assessed as remaining activity at 8 x 10^-7 M preincubated for 15 mins followed by HDAC-Glo substrate addition measured after 30 to 40 mins by […] relative to control. Summed up:
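HDAC6 captured on an anti-HDAC6 antibody-coated plate (2 μg/mL, pH 9.4 carbonate buffer, milk-blocked). HeLa-S3 lysate loaded at 1 mg/mL, 1 h at 4 °C, then washed. 15 min RT preincubation with inhibitor in DMSO; HDAC-Glo reagent added, luminescence read at 30-40 min. Concentrations are final. Background = no-antibody well; values are % activity versus DMSO control.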

Test [7] addresses T2, Histone deacetylase 8 (Homo sapiens) (UniProt Q9BY41).
T2 sequence (whole entry): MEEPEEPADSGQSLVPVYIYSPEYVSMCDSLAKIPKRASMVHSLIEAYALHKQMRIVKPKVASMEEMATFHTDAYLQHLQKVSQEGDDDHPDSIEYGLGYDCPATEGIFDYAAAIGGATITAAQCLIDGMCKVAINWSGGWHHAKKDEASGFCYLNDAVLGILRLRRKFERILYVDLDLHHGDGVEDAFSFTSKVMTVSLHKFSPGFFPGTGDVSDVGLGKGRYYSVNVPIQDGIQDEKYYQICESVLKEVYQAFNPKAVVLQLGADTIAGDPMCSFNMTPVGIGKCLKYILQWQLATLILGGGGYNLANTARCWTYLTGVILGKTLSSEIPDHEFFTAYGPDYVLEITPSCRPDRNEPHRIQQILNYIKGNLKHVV
Put plainly: Inhibition of human recombinant full-length C-terminal His-tagged HDAC8 expressed in baculovirus infected Sf9 insect cell assessed as remaining activity at 8 x 10^-7 M preincubated for 15 mins followed by HDAC-Glo substrate addition measured after 30 mins by fluorimetric method rel;ative to control. In short, it runs like this: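 Recombinant HDAC8 (75 ng) preincubated 15 min at RT with inhibitor in DMSO in HDAC-Glo buffer. HDAC-Glo reagent added and luminescence read 30 min later. Background taken from a reaction without enzyme; activity as % of DMSO control.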

Sequence of Histone deacetylase 2 (Homo sapiens) (Q92769 whole entry, canonical isoform): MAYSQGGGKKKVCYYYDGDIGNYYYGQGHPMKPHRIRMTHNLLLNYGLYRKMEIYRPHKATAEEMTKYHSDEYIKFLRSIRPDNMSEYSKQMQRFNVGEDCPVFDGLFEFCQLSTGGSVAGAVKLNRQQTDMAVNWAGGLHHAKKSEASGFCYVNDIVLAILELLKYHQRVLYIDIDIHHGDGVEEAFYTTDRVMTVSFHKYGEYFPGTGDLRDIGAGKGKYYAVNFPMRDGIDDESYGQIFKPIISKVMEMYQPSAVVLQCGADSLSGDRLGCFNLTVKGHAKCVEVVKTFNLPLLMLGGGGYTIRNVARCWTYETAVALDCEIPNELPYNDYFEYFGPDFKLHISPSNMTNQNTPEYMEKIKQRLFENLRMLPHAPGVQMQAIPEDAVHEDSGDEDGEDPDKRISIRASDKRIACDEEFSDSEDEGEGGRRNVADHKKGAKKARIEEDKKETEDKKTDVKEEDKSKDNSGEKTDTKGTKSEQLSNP

For `CCCCCCC(CCCC(=O)Nc1ccccc1)CCC(=O)NO` (configuration not stated), in test [1], the Activity came to 101%.
Consider `CCC(CCCC(=O)Nc1ccccc1)CCC(=O)NO` (configuration not stated), for which the Activity in test [2] was determined as 68%; in test [3] it was 58%; in test [4] it was 12%; in test [5], 19%.
For `O=C(CC[C@H](CCCC(=O)Nc1ccccc1)Cc1ccccc1)NO`, the Activity in test [6] was 16%; in test [7], 19%.
